Laboratory results published in ChEMBL document CHEMBL1144664, “Design, synthesis, and SAR of new pyrrole-oxindole progesterone receptor modulators leading to 5-(7-fluoro-3,3-dimethyl-2-oxo-2,3-dihydro-1H-indol-5-yl)-1-methyl-1H-pyrrole-2-carbonitrile (WAY-255348)” (J Med Chem, 2008).
Active and inactive are the calls of the source. The rule behind the calls is not given here.

How the values were obtained:
Rattus norvegicus = species on record: Rattus norvegicus; assay: Antagonist activity in rat uterus assessed as progesterone-induced decidualization response in stromal cells; type: functional
In short: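 Female rat decidualization model: compound given orally in 0.5% methyl cellulose/2% Tween 80 to antagonize the progesterone-induced decidual response of uterine stromal cells. ED50 reported.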

Progesterone receptor [1] = target: T1, Progesterone receptor (Homo sapiens, UniProt P06401); assay: Antagonist activity at human PR expressed in human T47D cells assessed as inhibition of progesterone induced alkaline phosphatase; type: functional, cell-based
T1 sequence (P06401 whole entry): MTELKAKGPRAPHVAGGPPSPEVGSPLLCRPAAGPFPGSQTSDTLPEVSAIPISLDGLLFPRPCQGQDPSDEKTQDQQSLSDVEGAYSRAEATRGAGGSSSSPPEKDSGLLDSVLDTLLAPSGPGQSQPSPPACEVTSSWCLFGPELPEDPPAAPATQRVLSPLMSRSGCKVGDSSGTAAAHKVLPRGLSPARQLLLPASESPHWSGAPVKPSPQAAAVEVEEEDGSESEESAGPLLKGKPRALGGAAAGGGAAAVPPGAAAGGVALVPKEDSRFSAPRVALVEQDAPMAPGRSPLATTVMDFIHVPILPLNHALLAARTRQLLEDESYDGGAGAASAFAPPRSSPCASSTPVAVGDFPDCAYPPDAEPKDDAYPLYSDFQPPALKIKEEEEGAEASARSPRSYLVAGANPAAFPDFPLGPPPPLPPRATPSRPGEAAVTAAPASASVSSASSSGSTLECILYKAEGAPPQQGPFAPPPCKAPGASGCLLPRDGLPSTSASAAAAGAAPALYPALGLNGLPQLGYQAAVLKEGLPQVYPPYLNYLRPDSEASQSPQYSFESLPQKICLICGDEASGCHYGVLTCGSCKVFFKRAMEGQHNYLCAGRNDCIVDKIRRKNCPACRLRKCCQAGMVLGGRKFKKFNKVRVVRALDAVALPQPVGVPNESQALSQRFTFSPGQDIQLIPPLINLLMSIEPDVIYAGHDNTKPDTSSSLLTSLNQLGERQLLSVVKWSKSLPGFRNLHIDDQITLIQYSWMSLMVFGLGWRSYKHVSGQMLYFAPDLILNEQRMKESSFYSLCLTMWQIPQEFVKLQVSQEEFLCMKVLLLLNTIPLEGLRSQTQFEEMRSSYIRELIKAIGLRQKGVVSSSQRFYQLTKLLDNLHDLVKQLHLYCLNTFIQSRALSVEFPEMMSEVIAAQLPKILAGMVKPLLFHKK

[2] = Stability in rat liver microsome assessed as half life; type: ADME; details: liver microsomes
In short: (§1)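 Female rat, cynomolgus monkey and human liver microsome stability; half-life (min) reported.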

[3] = Drug level in cynomolgus monkey at […], iv; type: ADME, organism-based, Macaca fascicularis; set-up: dose 0.25 mg/kg, route intravenous; details: in vivo
[4] = Half life in cynomolgus monkey at 5 mg/kg, po; type: ADME, organism-based, Macaca fascicularis; set-up: dose 5 mg/kg, route oral; details: in vivo
[5] = Half life in cynomolgus monkey at 1 mg/kg, iv; type: ADME, organism-based, Macaca fascicularis; set-up: dose 1 mg/kg, route intravenous; details: in vivo
Progesterone receptor [6] = target: T1, Progesterone receptor; assay: Displacement of [3H]R5020 from human PR in human T47D cells by whole cell assay; type: cell-based
[7] = Stability in human liver microsome assessed as half life; type: ADME; details: liver microsomes; in short: as §1
[8] = target: T2, Glucocorticoid receptor (Homo sapiens) (UniProt P04150); assay: Antagonist activity at human GR ligand binding domain expressed in african green monkey COS7 cells in presence of Dexamethasone by Gal4 hybrid assay; type: cell-based; details: COS-7
T2 sequence (whole entry): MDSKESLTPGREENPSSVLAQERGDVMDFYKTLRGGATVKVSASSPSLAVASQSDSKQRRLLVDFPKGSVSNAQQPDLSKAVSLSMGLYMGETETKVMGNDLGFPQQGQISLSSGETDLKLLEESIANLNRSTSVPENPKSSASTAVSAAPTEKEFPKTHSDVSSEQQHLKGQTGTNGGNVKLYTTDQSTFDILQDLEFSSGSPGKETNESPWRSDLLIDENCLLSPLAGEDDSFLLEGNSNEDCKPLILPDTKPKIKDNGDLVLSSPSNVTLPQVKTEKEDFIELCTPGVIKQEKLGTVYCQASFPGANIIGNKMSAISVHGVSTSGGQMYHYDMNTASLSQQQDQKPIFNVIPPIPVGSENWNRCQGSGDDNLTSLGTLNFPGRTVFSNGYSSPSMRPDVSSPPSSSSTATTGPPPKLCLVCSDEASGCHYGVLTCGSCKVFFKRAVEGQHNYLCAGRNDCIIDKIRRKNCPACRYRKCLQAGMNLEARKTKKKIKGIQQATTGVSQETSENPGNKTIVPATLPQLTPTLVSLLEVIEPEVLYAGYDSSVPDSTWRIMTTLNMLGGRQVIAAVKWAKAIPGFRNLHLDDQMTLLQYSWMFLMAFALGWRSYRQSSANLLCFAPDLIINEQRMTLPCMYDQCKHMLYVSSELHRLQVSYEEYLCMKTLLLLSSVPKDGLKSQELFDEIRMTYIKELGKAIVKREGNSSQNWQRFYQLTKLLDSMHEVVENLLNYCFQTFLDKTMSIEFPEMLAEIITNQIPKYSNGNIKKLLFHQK

[9] = Volume of distribution at steady state in cynomolgus monkey at […], iv; type: ADME, organism-based, Macaca fascicularis; set-up: dose 0.25 mg/kg, route intravenous; details: in vivo, read-out: Vdss
[10] = AUC (0 to infinity) in cynomolgus monkey at 5 mg/kg, po; type: ADME, organism-based, Macaca fascicularis; set-up: dose 5 mg/kg, route oral, time infinity; details: plasma
Rhesus monkey = assay: Effect on myometrial weight of rhesus monkey; type: functional, Macaca mulatta
In short: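 Adult female rhesus macaques (n=3) with regular cycles dosed 10 mg/(kg·day) po in 2% Tween 80/0.5% methylcellulose with cherry flavoring for 28 days from cycle day 2. Serum estradiol and progesterone measured every 3 days. Necropsy on day 28. Uterine weights are of half the uterus; KI-67 and mitotic indices counted per 1000 cells. Values given as mean ± SE.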

[11] = AUC (0 to infinity) at steady state in cynomolgus monkey at 1 mg/kg, iv; type: ADME, organism-based, Macaca fascicularis; set-up: time infinity, dose 1 mg/kg, route intravenous; details: plasma
[12] = Volume of distribution at steady state in Sprague-Dawley rat at 0.5 mg/kg, iv; type: ADME, organism-based; set-up: dose 0.5 mg/kg, route intravenous; details: in vivo, read-out: Vdss
In short: (§2)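 Female Sprague–Dawley rats dosed as 1-in-4 cassette or discrete studies. iv in DMSO/PEG200 20:80; po in aqueous 2% Tween 80/0.5% methyl cellulose. Parameters reported: C0, Cmax, t1/2, plasma clearance, Vss, AUC0-inf and %F.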

Cynomolgus monkey = assay: Inhibition of ovulation in cynomolgus monkey assessed as basal level of progesterone at 10 mg/kg; type: functional, organism-based; set-up: dose 10 mg/kg; details: Macaca fascicularis
In short: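 Normally cycling cynomolgus monkeys dosed orally, daily at 1, 3 or 10 mg/kg (n=4–6) or vehicle (n=2), in 2% Tween 80/0.5% methylcellulose for 30 days from cycle day 2. Serum sampled three times weekly; progesterone measured by radioimmunoassay to detect a luteal-phase rise as the sign of ovulation.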

[13] = Oral bioavailability in Sprague-Dawley rat at 5 mg/kg; type: ADME, organism-based; details: in vivo; in short: as §2

## Cn1c(C#N)ccc1-c1cc(F)c2c(c1)C(C)(C)C(=O)N2
Rattus norvegicus
  ED50: 0.3 mg/kg
Progesterone receptor [1]
  IC50: 5 nM
[2]
  half-life: 26 min
[3]
  C0: 178 ng/mL
[4]
  half-life: 942 min
[5]
  half-life: 468 min
Progesterone receptor [6]
  IC50: 4.1 nM
[7]
  half-life: > 30 min
[8]
  Activity: inactive
[9]
  Vd: 3.9 L/kg
[10]
  AUC(0-inf): 5740 ng·h/mL
Rhesus monkey
  Activity: 1760 mg
[11]
  AUC(0-inf): 2360 ng·h/mL
[12]
  Vd: 2.9 L/kg
Cynomolgus monkey
  Activity: Active
[13]
  bioavailability: 31%
